According to ChEMBL document CHEMBL3997801, “Design, Palladium-Catalyzed Synthesis, and Biological Investigation of 2-Substituted 3-Aroylquinolin-4(1H)-ones as Inhibitors of the Hedgehog Signaling Pathway” (J Med Chem, 2017):
Calls of active or inactive are those of the source. The rule behind the calls is not given here.

How the values were obtained:
[1] = target: Protein smoothened (Mus musculus) (UniProt P56726); experiment: Antagonist activity at Smo in Ptch1-/- mouse MEF assessed as inhibition of Hh signaling pathway by measuring suppression of Gli1 mRNA expression at 5 uM after 48 hrs by qRT-PCR method
Sequence of Protein smoothened (Mus musculus) (P56726 whole entry): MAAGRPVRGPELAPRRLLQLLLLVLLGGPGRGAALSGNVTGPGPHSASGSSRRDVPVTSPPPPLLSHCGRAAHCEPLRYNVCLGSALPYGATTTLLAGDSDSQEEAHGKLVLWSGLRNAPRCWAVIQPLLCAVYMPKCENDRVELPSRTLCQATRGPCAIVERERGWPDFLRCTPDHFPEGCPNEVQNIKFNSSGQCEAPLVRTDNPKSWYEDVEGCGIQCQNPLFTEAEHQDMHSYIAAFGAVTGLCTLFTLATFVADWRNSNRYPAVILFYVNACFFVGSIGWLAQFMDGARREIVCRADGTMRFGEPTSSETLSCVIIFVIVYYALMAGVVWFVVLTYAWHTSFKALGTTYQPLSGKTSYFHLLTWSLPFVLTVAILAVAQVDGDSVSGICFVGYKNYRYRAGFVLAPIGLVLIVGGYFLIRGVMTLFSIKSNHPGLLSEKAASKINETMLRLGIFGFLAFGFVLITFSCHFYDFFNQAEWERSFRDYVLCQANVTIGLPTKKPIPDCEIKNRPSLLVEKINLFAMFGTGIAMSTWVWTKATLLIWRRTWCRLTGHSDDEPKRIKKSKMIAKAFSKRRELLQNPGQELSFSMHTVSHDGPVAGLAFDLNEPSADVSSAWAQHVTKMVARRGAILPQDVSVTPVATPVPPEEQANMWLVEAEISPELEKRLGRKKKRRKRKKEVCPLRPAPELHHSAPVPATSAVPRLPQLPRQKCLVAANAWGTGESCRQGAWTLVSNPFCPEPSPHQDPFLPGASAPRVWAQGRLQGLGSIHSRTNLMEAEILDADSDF

[2] = target: Protein smoothened (Mus musculus) (UniProt P56726); experiment: Antagonist activity at Smo in Ptch1-/- mouse MEF assessed as inhibition of Hh signaling pathway by measuring suppression of Gli2 mRNA expression at 5 uM after 48 hrs by qRT-PCR method
[3] = target: Protein smoothened (Mus musculus) (UniProt P56726); experiment: Antagonist activity at Smo in Ptch1-/- mouse MEF assessed as inhibition of Hh signaling pathway by measuring suppression of Ptch1 mRNA expression at 5 uM after 48 hrs by qRT-PCR method
[4] = target: Protein smoothened (Mus musculus) (UniProt P56726); experiment: Antagonist activity at Smo in Ptch1-/- mouse MEF assessed as inhibition of Hh signaling pathway by measuring suppression of CycD1 mRNA expression at 5 uM after 48 hrs by qRT-PCR method
[5] = target: Protein smoothened (Mus musculus) (UniProt P56726); experiment: Antagonist activity at Smo in Ptch1-/- mouse MEF assessed as inhibition of Hh signaling pathway by measuring suppression of CycD2 mRNA expression at 5 uM after 48 hrs by qRT-PCR method
[6] = target: Protein smoothened (Mus musculus) (UniProt P56726); experiment: Antagonist activity at Smo in Ptch1-/- mouse MEF assessed as inhibition of Hh signaling pathway by measuring suppression of HIP1 mRNA expression at 5 uM after 48 hrs by qRT-PCR method
[7] = target: Protein smoothened (Mus musculus) (UniProt P56726); experiment: Antagonist activity at Smo in Ptch1-/- mouse MEF assessed as inhibition of Hh signaling pathway by measuring suppression of Igf2 mRNA expression at 5 uM after 48 hrs by qRT-PCR method
[8] = (§1) Inhibition of Bodipy-cyclopamine binding to mouse FLAG-tagged Smo D477G mutant expressed in HEK293 cells after 3 hrs by Hoechst staining based fluorescence assay; type: cell-based
Method in brief: (§2)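 Cells transiently transfected with mouse Flag-tagged Smo WT or D477G were washed in PBS/0.5% FBS, fixed 10 min in 4% paraformaldehyde and permeabilized with 0.2% Triton X-100. They were then incubated 3 h at 37 °C with Bodipy-cyclopamine 5 nM plus compound, with Hoechst nuclear stain. Green signal was scored in 3–4 fields per coverslip (20×) as % of binding with BC alone.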

Mus musculus = species on record: Mus musculus; experiment: as §1; type: cell-based; method in brief: as §2
Protein smoothened = Protein smoothened (Mus musculus, UniProt P56726); experiment: Inhibition of Bodipy-cyclopamine binding to mouse FLAG-tagged Smo expressed in HEK293 cells after 3 hrs by Hoechst staining based fluorescence assay; type: cell-based; method in brief: as §2
Sequence of Protein smoothened (P56726 whole entry): as above

[9] = target: Protein smoothened (Mus musculus) (UniProt P56726); experiment: Antagonist activity at Smo in […]-stimulated mouse granule cell progenitors assessed as inhibition of Hh signaling pathway-dependent cell proliferation by measuring suppression of Gli1 mRNA expression at 5 uM after 24 hrs by qRT-PCR method
[10] = target: Protein smoothened (Mus musculus) (UniProt P56726); experiment: Antagonist activity at Smo in […]-stimulated mouse granule cell progenitors assessed as inhibition of Hh signaling pathway-dependent cell proliferation by measuring suppression of Gli2 mRNA expression at 5 uM after 24 hrs by qRT-PCR method
[11] = target: Protein smoothened (Mus musculus) (UniProt P56726); experiment: Antagonist activity at Smo in […]-stimulated mouse granule cell progenitors assessed as inhibition of Hh signaling pathway-dependent cell proliferation by measuring suppression of Ptch1 mRNA expression at 5 uM after 24 hrs by qRT-PCR method
[12] = target: Protein smoothened (Mus musculus) (UniProt P56726); experiment: Antagonist activity at Smo in […]-stimulated mouse granule cell progenitors assessed as inhibition of Hh signaling pathway-dependent cell proliferation by measuring suppression of CycD1 mRNA expression at 5 uM after 24 hrs by qRT-PCR method
[13] = target: Protein smoothened (Mus musculus) (UniProt P56726); experiment: Antagonist activity at Smo in […]-stimulated mouse granule cell progenitors assessed as inhibition of Hh signaling pathway-dependent cell proliferation by measuring suppression of CycD2 mRNA expression at 5 uM after 24 hrs by qRT-PCR method
[14] = target: Protein smoothened (Mus musculus) (UniProt P56726); experiment: Antagonist activity at Smo in […]-stimulated mouse granule cell progenitors assessed as inhibition of Hh signaling pathway-dependent cell proliferation by measuring suppression of N-Myc mRNA expression at 5 uM after 24 hrs by qRT-PCR method
[15] = target: Protein smoothened (Mus musculus) (UniProt P56726); experiment: Antagonist activity at Smo in […]-stimulated mouse granule cell progenitors assessed as inhibition of Hh signaling pathway-dependent cell proliferation by measuring suppression of Gli1 protein expression at 5 uM after 24 hrs by Western blot method
[16] = target: Protein smoothened (Mus musculus) (UniProt P56726); experiment: Antagonist activity at Smo in […]-stimulated mouse granule cell progenitors assessed as inhibition of Hh signaling pathway-dependent cell proliferation by measuring suppression of NMyc protein expression at 5 uM after 24 hrs by Western blot method
[17] = target: Protein smoothened (Mus musculus) (UniProt P56726); experiment: Antagonist activity at Smo in […]-stimulated mouse granule cell progenitors assessed as inhibition of Hh signaling pathway-dependent cell proliferation by measuring suppression of CycD1 protein expression at 5 uM after 24 hrs by Western blot method
[18] = target: Protein smoothened (Mus musculus) (UniProt P56726); experiment: Antagonist activity at Smo in Ptch1+/- mouse medulloblastoma cells assessed as inhibition of Hh pathway dependent cell growth up to 72 hrs by trypan blue assay
Method in brief: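 Primary MB cells freshly isolated from Ptch1± mouse tumours, used in short-term culture to keep Hh sensitivity; compound 10 μM or DMSO control; viable cells counted by trypan blue after 24, 48 and 72 h. Mean ± SD of three independent experiments.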

[19] = target: Protein smoothened (Mus musculus) (UniProt P56726); experiment: Antagonist activity at Smo in Ptch1+/- mouse medulloblastoma cells assessed as inhibition of Hh signaling pathway by measuring suppression of Gli1 mRNA expression at 10 uM after 24 hrs by qRT-PCR method
Method in brief: (§3)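 Freshly isolated Ptch1± mouse MB cells in short-term culture, treated 24 h with compound (10 μM) or DMSO. mRNA measured by qRT-PCR against a calibrator (arbitrary units) and normalized to β2-microglobulin and HPRT. Mean ± SD of three independent experiments.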

[20] = target: Protein smoothened (Mus musculus) (UniProt P56726); experiment: Antagonist activity at Smo in Ptch1+/- mouse medulloblastoma cells assessed as inhibition of Hh signaling pathway by measuring suppression of Gli2 mRNA expression at 10 uM after 24 hrs by qRT-PCR method; method in brief: as §3
[21] = target: Protein smoothened (Mus musculus) (UniProt P56726); experiment: Antagonist activity at Smo in Ptch1+/- mouse medulloblastoma cells assessed as inhibition of Hh signaling pathway by measuring suppression of Ptch1 mRNA expression at 10 uM after 24 hrs by qRT-PCR method; method in brief: as §3
[22] = target: Protein smoothened (Mus musculus) (UniProt P56726); experiment: Antagonist activity at Smo in Ptch1+/- mouse medulloblastoma cells assessed as inhibition of Hh signaling pathway by measuring suppression of CycD1 mRNA expression at 10 uM after 24 hrs by qRT-PCR method; method in brief: as §3
[23] = target: Protein smoothened (Mus musculus) (UniProt P56726); experiment: Antagonist activity at Smo in Ptch1+/- mouse medulloblastoma cells assessed as inhibition of Hh signaling pathway by measuring suppression of CycD2 mRNA expression at 10 uM after 24 hrs by qRT-PCR method; method in brief: as §3
[24] = target: Protein smoothened (Mus musculus) (UniProt P56726); experiment: Antagonist activity at Smo in mouse ASZ001 cells assessed as inhibition of Hh pathway dependent cell growth up to 72 hrs by trypan blue assay; type: cell-based
Method in brief: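 ASZ001 BCC cells grown in 154CF medium with 2% Chelex-chelated FBS and 0.05 mM CaCl2, treated with compound or DMSO control; viable cells counted by trypan blue after 24, 48 and 72 h.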

[25] = target: Protein smoothened (Mus musculus) (UniProt P56726); experiment: Antagonist activity at Smo in mouse ASZ001 cells assessed as inhibition of Hh signaling pathway by measuring suppression of Gli1 mRNA expression at 10 uM after 48 hrs by qRT-PCR method; type: cell-based
Method in brief: (§4)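 ASZ001 BCC cells (154CF medium, 2% chelated FBS, 0.05 mM CaCl2), treated 48 h with compound or DMSO. Transcripts quantified by qRT-PCR relative to a calibrator, normalized to β2-microglobulin and HPRT.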

[26] = target: Protein smoothened (Mus musculus) (UniProt P56726); experiment: Antagonist activity at Smo in mouse ASZ001 cells assessed as inhibition of Hh signaling pathway by measuring suppression of Gli2 mRNA expression at 10 uM after 48 hrs by qRT-PCR method; type: cell-based; method in brief: as §4
[27] = target: Protein smoothened (Mus musculus) (UniProt P56726); experiment: Antagonist activity at Smo in mouse ASZ001 cells assessed as inhibition of Hh signaling pathway by measuring suppression of Ptch1 mRNA expression at 10 uM after 48 hrs by qRT-PCR method; type: cell-based; method in brief: as §4
[28] = target: Protein smoothened (Mus musculus) (UniProt P56726); experiment: Antagonist activity at Smo in mouse ASZ001 cells assessed as inhibition of Hh signaling pathway by measuring suppression of CycD1 mRNA expression at 10 uM after 48 hrs by qRT-PCR method; type: cell-based; method in brief: as §4
[29] = target: Protein smoothened (Mus musculus) (UniProt P56726); experiment: Antagonist activity at Smo in mouse ASZ001 cells assessed as inhibition of Hh signaling pathway by measuring suppression of CycD2 mRNA expression at 10 uM after 48 hrs by qRT-PCR method; type: cell-based; method in brief: as §4
[30] = target: Protein smoothened (Mus musculus) (UniProt P56726); experiment: Antagonist activity at Smo in mouse ASZ001 cells assessed as inhibition of Hh signaling pathway by measuring suppression of BMP2 mRNA expression at 10 uM after 48 hrs by qRT-PCR method; type: cell-based; method in brief: as §4

| Compound | inhibition [1] | inhibition [2] | inhibition [3] | inhibition [4] | inhibition [5] | inhibition [6] | inhibition [7] | IC50 [8] | inhibition (Mus musculus) | IC50 (Protein smoothened) | inhibition [9] | inhibition [10] | inhibition [11] | inhibition [12] | inhibition [13] | inhibition [14] | inhibition [15] | inhibition [16] | inhibition [17] | growth inhibition (GI) [18] | also measured |
| --- | --- | --- | --- | --- | --- | --- | --- | --- | --- | --- | --- | --- | --- | --- | --- | --- | --- | --- | --- | --- | --- |
| O=C(c1ccccc1)c1c(-c2ccccc2)[nH]c2ccc(Br)cc2c1=O | Active | Active | Active | Active | Active | Active | Active | 29.4 µM | Dose-dependent effect | 24 µM | Active | Active | Active | Active | Active | Active | Active | Active | Active | Dose-dependent effect | inhibition [19]: Active; inhibition [20]: Active; inhibition [21]: Active; inhibition [22]: Active; inhibition [23]: Active; growth inhibition (GI) [24]: Dose-dependent effect; inhibition [25]: Active; inhibition [26]: Active; inhibition [27]: Active; inhibition [28]: Active; inhibition [29]: Active; inhibition [30]: Active |
| COc1cccc(C(=O)c2c(-c3ccccc3)[nH]c3ccccc3c2=O)c1 | Active | Active | Active | Active | Active | Active | Active | 12.4 µM | Dose-dependent effect | 13.8 µM | Active | Active | Active | Active | Active | Active | Active | Active | Active | Dose-dependent effect | inhibition [19]: Active; inhibition [20]: Active; inhibition [21]: Active; inhibition [22]: Active; inhibition [23]: Active; growth inhibition (GI) [24]: Dose-dependent effect; inhibition [25]: Active; inhibition [26]: Active; inhibition [27]: Active; inhibition [28]: Active; inhibition [29]: Active; inhibition [30]: Active |
